In ChEMBL document CHEMBL4428054, “Synthesis of Fluorescent Binaphthyl Amines That Bind c-MYC G-Quadruplex DNA and Repress c-MYC Expression” (J Med Chem, 2016):
The source made the active and inactive calls. The rule behind the calls is not given here.

Experiments:
Quadruplex DNA [1] = assay: Effect on parallel topology of c-MYC G-quadruplex (unknown origin) at 0 to 5 equivalent by CD spectroscopy; type: nucleic-acid assay; details: unidentified
HeLa [2] = assay: Cytotoxicity against human HeLa cells incubated for 24 hrs by MTT assay; type: functional, cell-based
In short: (§1)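 MTT growth-inhibition assay in HeLa, A549 and mouse C2C12 cells. Cells given 0.1% DMSO served as control. IC50 values were reported.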

dsDNA [3] = assay: Stabilization of 5'-FAM and 3'-TAMRA-labeled dsDNA (unknown origin) assessed as change in melting temperature at 1 uM by FRET assay; type: nucleic-acid assay
In short: (§2)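 FRET melting of dual-labelled (5′-FAM/3′-TAMRA) promoter quadruplexes or duplex in 60 mM potassium cacodylate buffer, pH 7.4. ΔTm is taken against ligand-free Tm. The ligand was tested across a concentration series. Maximum measurable Tm is 93 °C.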

Quadruplex DNA [4] = assay: Stabilization of c-MYC G-quadruplex in human HeLa cells assessed as reduction in c-MYC mRNA level at 5 uM incubated for 24 hrs by RT-PCR method; type: cell-based; parameters: scale not given: the % may be the effect or the level left
In short: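 qRT-PCR on HeLa cells treated 24 h at 1.0, 2.5 or 5.0 μM. c-MYC mRNA was normalised to GAPDH and compared with 0.1% DMSO-treated control.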

Quadruplex DNA [5] = assay: Stabilization of 5'-FAM and 3'-TAMRA-labeled c-KIT2 G-quadruplex (unknown origin) assessed as change in melting temperature at 1 uM by FRET assay; type: nucleic-acid assay; details: unidentified; in short: as §2
HeLa [6] = assay: Induction of apoptosis in human HeLa cells assessed as necrotic cells level at 5 uM incubated for 24 hrs by Annexin V-FITC staining based flow cytometry (reference value: 0.1%); type: functional
Quadruplex DNA [7] = assay: Stabilization of 5'-FAM and 3'-TAMRA-labeled c-KIT1 G-quadruplex (unknown origin) assessed as change in melting temperature at 1 uM in presence of 100 nM to 10 uM dsDNA by FRET assay; type: nucleic-acid assay; details: unidentified
HeLa [8] = assay: Induction of apoptosis in human HeLa cells assessed as viable cell level at 5 uM incubated for 24 hrs by Annexin V-FITC staining based flow cytometry; type: functional
[9] = Drug localization in nucleus of human HeLa cells at 5 uM incubated for 2 hrs by fluorescence microscopy; type: ADME, subcellular
In short: (§3)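 Intrinsic ligand fluorescence imaged by fluorescence microscopy in HeLa cells after 2 h at 5.0 μM. Merged images were used to assign nuclear versus cytoplasmic localisation.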

unidentified [10] = assay: Selectivity for 5'-FAM and 3'-TAMRA-labeled c-MYC G-quadruplex (unknown origin) over 5'-FAM and 3'-TAMRA-labeled c-KIT2 G-quadruplex (unknown origin)
Quadruplex DNA [11] = assay: Binding affinity to pre-annealed k-RAS G-quadruplex (unknown origin) in 100 mM KCl, 10 mM Tris.HCl at pH 7.4 by fluorescence spectroscopy relative to untreated control; type: nucleic-acid assay, unidentified
In short: (§4)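 Fluorescence titration in 100 mM KCl, 10 mM Tris·HCl, pH 7.4. Excitation was 350 nm and emission was read at the 430 nm maximum. Ligand (1 μM for c-MYC) was titrated with increasing quadruplex or ds DNA, up to 20 equiv. Change in intensity was scored, and Kd was derived from the titration curves.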

Quadruplex DNA [12] = assay: Binding affinity to pre-annealed c-MYC G-quadruplex (unknown origin) assessed as hypochromacity at 20 uM in 10 mM Tris.HCl buffer containing 100 mM KCl at pH 7.4 by UV/Visible spectroscopy; type: nucleic-acid assay; details: unidentified
In short: (§5)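 UV–vis titration of 20 μM ligand with preannealed c-MYC quadruplex (0–1.4 equiv) in 100 mM KCl, 10 mM Tris·HCl, pH 7.4. Hypochromicity was followed at the 362 nm ligand band, because the 298 nm band overlaps DNA absorbance. Kd was fitted with the Hill 1 equation.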

HeLa [13] = assay: Effect on GAPDH mRNA expression in human HeLa cells at 1 to 5 uM incubated for 24 hrs by RT-PCR method; type: ADME, cell-based
unidentified [14] = assay: Selectivity for 5'-FAM and 3'-TAMRA-labeled c-MYC G-quadruplex (unknown origin) over 5'-FAM and 3'-TAMRA-labeled k-RAS G-quadruplex (unknown origin)
HeLa [15] = assay: Induction of apoptosis in human HeLa cells assessed as late apoptotic cells level at 5 uM incubated for 24 hrs by Annexin V-FITC staining based flow cytometry (reference value: 0.8%); type: functional
Quadruplex DNA [16] = assay: Stabilization of c-MYC G-quadruplex in human HeLa cells assessed as reduction in c-MYC mRNA level at 5 uM incubated for 24 hrs by Western blot method; type: cell-based; parameters: scale not given: the % may be the effect or the level left; details: in the assay text read “c-MYC protein level” for “c-MYC mRNA level”
In short: (§6)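 Western blot of HeLa lysates after 24 h at 1, 2.5 or 5 μM, with DMSO control. c-MYC was probed, GAPDH served as loading control, and bands were quantified by densitometry.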

Quadruplex DNA [17] = assay: Stabilization of 5'-FAM and 3'-TAMRA-labeled k-RAS G-quadruplex (unknown origin) assessed as change in melting temperature at 1 uM in presence of 100 nM to 10 uM dsDNA by FRET assay; type: nucleic-acid assay; details: unidentified
Quadruplex DNA [18] = assay: Stabilization of 5'-FAM and 3'-TAMRA-labeled k-RAS G-quadruplex (unknown origin) assessed as change in melting temperature at 1 uM by FRET assay; type: nucleic-acid assay; details: unidentified; in short: as §2
HeLa [19] = assay: Effect on GAPDH protein expression in human HeLa cells at 1 to 5 uM incubated for 24 hrs by Western blot method; type: ADME, cell-based; in short: as §6
Quadruplex DNA [20] = assay: Stabilization of 5'-FAM and 3'-TAMRA-labeled c-MYC G-quadruplex (unknown origin) assessed as change in melting temperature at 1 uM by FRET assay; type: nucleic-acid assay; details: unidentified; in short: as §2
dsDNA [21] = assay: Stabilization of 5'-FAM and 3'-TAMRA-labeled dsDNA (unknown origin) assessed as change in melting temperature at 5 uM by FRET assay; type: nucleic-acid assay; in short: as §2
Quadruplex DNA [22] = assay: Binding affinity to pre-annealed c-MYC G-quadruplex (unknown origin) in 100 mM KCl, 10 mM Tris.HCl at pH 7.4 by fluorescence spectroscopy relative to untreated control; type: nucleic-acid assay, unidentified; in short: as §4
HeLa [23] = assay: Cell cycle arrest in human HeLa cells assessed as accumulation at subG1 phase at 5 uM incubated for 24 hrs by propidium iodide staining based flow cytometry (reference value: 2.2%); type: functional
Quadruplex DNA [24] = assay: Binding affinity to pre-annealed c-MYC G-quadruplex (unknown origin) assessed as increase in fluorescence intensity at 1 uM in 100 mM KCl, 10 mM Tris.HCl at pH 7.4 by fluorescence spectroscopy relative to untreated control; type: nucleic-acid assay; details: unidentified; in short: as §4
Quadruplex DNA [25] = assay: Binding affinity to pre-annealed c-KIT2 G-quadruplex (unknown origin) in 100 mM KCl, 10 mM Tris.HCl at pH 7.4 by fluorescence spectroscopy relative to untreated control; type: nucleic-acid assay, unidentified; in short: as §4
Quadruplex DNA [26] = assay: Binding affinity to c-MYC G-quadruplex (unknown origin) by 1H-NMR spectroscopy; type: nucleic-acid assay; details: unidentified
In short: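 1D 1H NMR of c-MYC quadruplex DNA at different ligand:DNA ratios, monitoring imino and aromatic regions against partial signal assignments. Chemical shift perturbation or line broadening was noted separately at ratios below 1 and at ratios of 1 or above.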

C2C12 = assay: Cytotoxicity against mouse C2C12 cells incubated for 24 hrs by MTT assay; type: cell-based; details: C2C12, 24 h; in short: as §1
Quadruplex DNA [27] = assay: Binding affinity to pre-annealed c-MYC G-quadruplex (unknown origin) in 10 mM Tris.HCl buffer containing 100 mM KCl at pH 7.4 by UV/Visible spectroscopy; type: nucleic-acid assay, unidentified; in short: as §5
dsDNA [28] = assay: Binding affinity to 20 equivalents of dsDNA (unknown origin) in 100 mM KCl, 10 mM Tris.HCl at pH 7.4 by fluorescence spectroscopy relative to untreated control; type: nucleic-acid assay; in short: as §4
Quadruplex DNA [29] = assay: Stabilization of 5'-FAM and 3'-TAMRA-labeled c-KIT2 G-quadruplex (unknown origin) assessed as change in melting temperature at 1 uM in presence of 100 nM to 10 uM dsDNA by FRET assay; type: nucleic-acid assay; details: unidentified
Quadruplex DNA [30] = assay: Stabilization of 5'-FAM and 3'-TAMRA-labeled c-MYC G-quadruplex (unknown origin) assessed as change in melting temperature at 1 uM in presence of 100 nM to 10 uM dsDNA by FRET assay; type: nucleic-acid assay; details: unidentified
dsDNA [31] = assay: Binding affinity to dsDNA (unknown origin) in 10 mM Tris.HCl buffer containing 100 mM KCl at pH 7.4 by UV/Visible spectroscopy; type: nucleic-acid assay
HeLa [32] = assay: Cell cycle arrest in human HeLa cells assessed as accumulation at S phase at 5 uM incubated for 24 hrs by propidium iodide staining based flow cytometry (reference value: 10.8%); type: functional
Quadruplex DNA [33] = assay: Stabilization of 5'-FAM and 3'-TAMRA-labeled c-KIT1 G-quadruplex (unknown origin) assessed as change in melting temperature at 1 uM by FRET assay; type: nucleic-acid assay; details: unidentified; in short: as §2
HeLa [34] = assay: Cell cycle arrest in human HeLa cells assessed as accumulation at G2/M phase at 5 uM incubated for 24 hrs by propidium iodide staining based flow cytometry (reference value: 25.5%); type: functional
Quadruplex DNA [35] = assay: Binding affinity to pre-annealed c-KIT1 G-quadruplex (unknown origin) in 100 mM KCl, 10 mM Tris.HCl at pH 7.4 by fluorescence spectroscopy relative to untreated control; type: nucleic-acid assay, unidentified; in short: as §4
[36] = Drug localization in cytoplasm of human HeLa cells at 5 uM incubated for 2 hrs by fluorescence microscopy; type: ADME, subcellular; in short: as §3
HeLa [37] = assay: Induction of apoptosis in human HeLa cells assessed as early apoptotic cells level at 5 uM incubated for 24 hrs by Annexin V-FITC staining based flow cytometry (reference value: 1.1%); type: functional
[38] = Selectivity for 5'-FAM and 3'-TAMRA-labeled c-MYC G-qudaruplex (unknown origin) over 5'-FAM and 3'-TAMRA-labeled c-KIT1 G-qudaruplex (unknown origin)
A549 = assay: Cytotoxicity against human A549 cells incubated for 24 hrs by MTT assay; type: functional, cell-based; details: A549, 24 h; in short: as §1
HeLa [39] = assay: Cell cycle arrest in human HeLa cells assessed as accumulation at G0/G1 phase at 5 uM incubated for 24 hrs by propidium iodide staining based flow cytometry (reference value: 61.5%); type: functional

In the case of `CN(C)CCCn1cc(CNC(=O)c2ccc(Nc3ccc(-c4ccc(Nc5ccc(C(=O)NCc6cn(CCCN(C)C)nn6)cc5)c5ccccc45)c4ccccc34)cc2)nn1`, the Activity (Quadruplex DNA [1]) is reported as “inactive”, the IC50 (HeLa [2]) is reported as 5.53 µM and the ΔTm (dsDNA [3]) is reported as 2 °C. It also gave an Activity (Quadruplex DNA [4]) of 58%, a ΔTm (Quadruplex DNA [5]) of 15 °C and an Activity (HeLa [6]) of 0.6%. The Activity (Quadruplex DNA [7]) was “Active”, the Activity (HeLa [8]) was “Active” and the Drug uptake [9] was “Active”. It also gave a Selectivity ratio (unidentified [10]) of 3 to 5, a Kd (Quadruplex DNA [11]) of 11.4 to 13.8 µM and an Activity (Quadruplex DNA [12]) of 37%. The Activity (HeLa [13]) was “Non-Toxic”, the Selectivity ratio (unidentified [14]) was 3 to 5 and the Activity (HeLa [15]) was 12%. The Activity (Quadruplex DNA [16]) was 68%, the Activity (Quadruplex DNA [17]) was “Active” and the ΔTm (Quadruplex DNA [18]) was 22 °C. The Activity (HeLa [19]) was “Non-Toxic”, the ΔTm (Quadruplex DNA [20]) was 23 °C and the Activity (dsDNA [21]) was “inactive”. The Kd (Quadruplex DNA [22]) was 4.2 µM, the Activity (HeLa [23]) was 32.2% and the fold change (FC) (Quadruplex DNA [24]) was 3.5. For the same compound, the Kd (Quadruplex DNA [25]) was 11.1 µM, the Activity (Quadruplex DNA [26]) was “Active” and the IC50 (C2C12) was no less than 40 µM. The Kd (Quadruplex DNA [27]) was 4.4 µM, the Activity (dsDNA [28]) was “inactive” and the Activity (Quadruplex DNA [29]) was “Active”. The Activity (Quadruplex DNA [30]) was “Active”, the Activity (dsDNA [31]) was “inactive” and the Activity (HeLa [32]) was 4.2%. The ΔTm (Quadruplex DNA [33]) was 11 °C, the Activity (HeLa [34]) was 29.9% and the Kd (Quadruplex DNA [35]) was 10.2 µM. The Drug uptake [36] was “Active”, the Activity (HeLa [37]) was 55.9% and the Selectivity ratio [38] was 3 to 5. The IC50 (A549) was no less than 40 µM and the Activity (HeLa [39]) was 33.7%.
